Compound activity: PubChem, Johns Hopkins Ion Channel Center
Shown are actives, neighbours in structure and some others; about 2.3% of the full set was active somewhere.
TRPC4 potent: allosteric potentiators of mouse TRPC4 channel; Q9QUQ5; HEK293 TRPC4beta/mu-opioid, DAMGO EC20, Fluo-4 Ca2+ flux; stronger effect = higher value; B-score at 10 µM; 310,000 compounds, 0.42% hits;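 active = B-score of calcium response area above 5 SD of library B-scores, with initial fluorescence ratio within 5 SD of library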
TRPC4 inh: TRPC4 (mouse) channel inhibition | Q9QUQ5 | HEK293 TRPC4beta/mu-opioid, DAMGO-evoked Fluo4 calcium flux; stronger effect = lower value | B-score at 10 µM | 300,000 compounds, 0.39% hits | AID 2247;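 active = B-score over 3 SD under the library average, no early fluorescence shift, positive overall ratio signal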
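material = TRPC4beta/mu-opioid receptor HEK293 cell line | probe or stimulus = sequential submaximal and maximal DAMGO stimulation | compound dosing = one concentration per compound | measured by = Fluo4 Ca2+ flux fluorescence | evaluation = integrated fluorescence ratio relative to baseline, converted to per-well B score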
TRPC6 inh: blocks the mouse TRPC6 cation channel; HEK293-TRPC6, membrane potential dye, ACh-evoked depolarization; stronger effect = lower value; B-score at 10 µM; 310,000 compounds, 1.1% hits;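 active = B-score under library mean minus 3 SD, initial fluorescence not abnormally high, positive integrated signal ratio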;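 also: B-score derived from integrated fluorescence ratio over the kinetic read; more negative B-score means stronger inhibition of depolarization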
Target sequence (Q61143 whole entry, looked up): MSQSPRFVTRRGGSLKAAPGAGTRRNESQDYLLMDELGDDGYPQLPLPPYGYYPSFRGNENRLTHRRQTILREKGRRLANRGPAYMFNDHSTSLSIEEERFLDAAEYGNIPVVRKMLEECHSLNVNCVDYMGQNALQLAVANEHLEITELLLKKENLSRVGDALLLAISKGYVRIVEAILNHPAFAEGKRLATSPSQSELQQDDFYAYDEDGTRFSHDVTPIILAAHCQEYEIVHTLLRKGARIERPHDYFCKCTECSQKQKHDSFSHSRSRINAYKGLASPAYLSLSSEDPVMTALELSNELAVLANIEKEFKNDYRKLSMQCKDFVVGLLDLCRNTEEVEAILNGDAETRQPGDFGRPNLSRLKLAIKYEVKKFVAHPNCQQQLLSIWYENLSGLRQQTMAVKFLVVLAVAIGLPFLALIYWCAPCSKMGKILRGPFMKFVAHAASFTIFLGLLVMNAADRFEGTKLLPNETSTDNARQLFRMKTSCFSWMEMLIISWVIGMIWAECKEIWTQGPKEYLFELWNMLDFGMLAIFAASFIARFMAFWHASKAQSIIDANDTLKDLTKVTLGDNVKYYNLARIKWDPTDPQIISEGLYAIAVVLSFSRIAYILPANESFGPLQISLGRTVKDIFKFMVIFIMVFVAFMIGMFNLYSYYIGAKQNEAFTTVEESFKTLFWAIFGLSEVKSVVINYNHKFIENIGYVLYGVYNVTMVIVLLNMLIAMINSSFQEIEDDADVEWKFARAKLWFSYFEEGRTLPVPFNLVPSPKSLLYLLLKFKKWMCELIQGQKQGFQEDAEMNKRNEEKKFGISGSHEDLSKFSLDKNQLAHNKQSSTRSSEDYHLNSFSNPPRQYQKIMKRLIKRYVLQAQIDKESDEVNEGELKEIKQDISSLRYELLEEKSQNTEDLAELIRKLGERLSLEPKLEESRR
TRPC6 activator: mouse TRPC6 channel activation | 310,000 compounds, 0.13% hits | B-score at 10 µM | Q61143 | HEK293-TRPC6 membrane potential dye fluorescence; stronger effect = higher value;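 active = B-score of the integrated fluorescence ratio above library mean plus 3 SD, and starting fluorescence ratio within library mean plus 5 SD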;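 also: higher score means more depolarization so channel activation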
TRPC4 act: opens the mouse TRPC4 cation channel. Q9QUQ5. HEK293 TRPC4beta/mu-opioid, Fluo4 calcium fluorescence; stronger effect = higher value. B-score at 10 µM. 310,000 compounds, 0.49% hits. AID 2237;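 active = B-score above 5 SD of library B-scores, and initial fluorescence ratio not above library mean plus 5 SD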;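 also: positive B-score marks a calcium rise read as TRPC4 activation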
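Assay system: HEK293 stable line with TRPC4beta plus mu-opioid receptor; schedule: 45 min room-temperature Fluo4 loading, 110 s read; technique: kinetic Fluo4 calcium fluorescence; evaluation: integrated baseline-normalised fluorescence ratio, converted to per-well B score; controls: buffer (low) and maximal DAMGO (high)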
TRPC4 spec 2: mouse TRPC4 off-target activity of TRPC6 inhibitors, second screen; shares compounds with TRPC6 inh; AID 2776; inhibition, % at 10 µM; HEK293 TRPC4/MOR, membrane potential dye fluorescence; channel activated by saturating DAMGO dose; 920 compounds, 42% hits;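 active = compounds whose fluorescence signal differed from control wells by over 3 SD, either direction, in both duplicate plates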
TRPC4 spec: tests whether TRPC6 inhibitors also affect mouse TRPC4; shares compounds with TRPC6 inh; 920 compounds, 61% hits; activity change, negative = inhibition, % at 10 µM; HEK293 TRPC4/mu-opioid, membrane potential fluorescence;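 active = rise or fall in signal beyond 3 SD of buffer-only wells in both replicate plates, either sign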;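 also: integrated kinetic ratio of fluorescence range over baseline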
HEK293 MPD ctr 2-1: second counter-screen for TRPC6 inhibitors: parental HEK293 cells; 920 compounds, 31% hits; AID 2779; shares compounds with TRPC6 inh; parental HEK293 membrane potential dye fluorescence; maximal acetylcholine challenge after compound addition; signal change vs control, % at 10 µM;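 active = membrane potential signal moving either way by over 3 SD of the maximum-effect control, in both duplicate plates, meaning non-specific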
HEK293 MPD ctr-1: counter-screen for TRPC6 inhibitors: effect in parental HEK293 cells; AID 2780; membrane potential signal change, % at 10 µM; parental HEK293 membrane potential dye fluorescence; shares compounds with TRPC6 inh; 920 compounds, 60% hits;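 active = membrane potential signal shifting up or down by more than 3 SD of buffer-only wells, on both duplicate plates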
HEK293 MPD ctr-2: checks TRPC6 modulator effects in parental HEK293 cells; membrane potential signal change, % at 10 µM; 2,400 compounds, 51% hits; shares compounds with TRPC6 inh; membrane potential dye fluorescence;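 active = membrane potential signal moves up or down beyond 5 SD from buffer-only wells, on both duplicate plates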
HEK293 MPD ctr 2-2: second check of TRPC6 modulator effects in parental HEK293 cells; shares compounds with TRPC6 inh; 2,400 compounds, 14% hits; membrane potential dye fluorescence; after compound, maximal acetylcholine stimulation; AID 488926; inhibition, % at 10 µM;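 active = membrane potential signal drops by more than 5 SD from the mean control signal, in both duplicate plates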
TRPC4 ctr mod: tests whether TRPC6 modulators also affect mouse TRPC4; 2,400 compounds, 69% hits; shares compounds with TRPC6 inh; HEK293 TRPC4/mu-opioid, membrane potential fluorescence; percent change from control (negative = decrease, positive = increase), % at 10 µM;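 active = membrane potential signal moved up or down beyond 5 SD of buffer control wells, in both duplicate plates, actives on both sides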
TRPC4/MOR inh 2: mouse TRPC4 off-target activity of TRPC6 modulators, second screen | AID 488928 | 2,400 compounds, 55% hits | HEK293 TRPC4/mu-opioid, membrane potential dye fluorescence; stimulated with maximal-effect DAMGO | inhibition, % at 10 µM | shares compounds with TRPC6 inh;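 active = drop in membrane potential signal beyond 5 SD of the control wells in both duplicate plates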;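 also: TRPC4 counter screen for TRPC6 hits run under conditions tuned for TRPC6 not TRPC4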
TRPC6 block conf: confirmation of mouse TRPC6 inhibitors; AID 488960; shares compounds with TRPC6 inh; inhibition, % at 10 µM; HEK293-TRPC6, membrane potential dye, ACh-evoked depolarization; 3,300 compounds, 43% hits;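 active = fluorescence ratio falls more than 5 SD below the full-stimulation control mean, in both duplicate runs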;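 also: integrated fluorescence ratio of peak minus minimum over baseline after agonist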
TRPC6 act confirm: confirmation of mouse TRPC6 activators; activation, % at 10 µM; HEK293-TRPC6 membrane potential dye fluorescence, FDSS; shares compounds with TRPC6 inh; AID 488961; 2,800 compounds, 11% hits;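 active = ratio signal rise beyond 5 SD above unstimulated control wells' mean, seen in both duplicate runs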
Numbers stand for hits; – = inactive; · = not tested or not shown; + = active, no number.

SMILES	TRPC4 potent	TRPC4 inh	TRPC6 inh	TRPC6 activator	TRPC4 act	HEK293 MPD ctr-2	HEK293 MPD ctr 2-2	TRPC4 ctr mod	TRPC4/MOR inh 2	TRPC6 block conf	TRPC6 act confirm	others
COc1ccc(NC(=S)NNc2ccc([N+](=O)[O-])cc2S(=O)(=O)Nc2ccc(C)cc2C)cc1	–	–	-6.8	–	–	·	·	·	·	–	–	TRPC4 spec 2=–;TRPC4 spec=–;HEK293 MPD ctr 2-1=–;HEK293 MPD ctr-1=–
C/C=C/C=C/C(=O)N1CC[C@]23c4ccccc4N[C@H]4N(C)c5cccc6c5[C@]42CCN([C@H]6C2OC2(C)C)[C@H]13 (stereo partly drawn)	–	–	-6.5	–	–	–	–	–	30%	66%	·
Cc1ccc(F)cc1NC(=O)COC(=O)COc1ccc(C#N)cc1	–	–	–	–	–	·	·	·	·	·	·
CCCCN(C(=O)CCn1c(=O)oc2ccccc21)c1ccccc1	–	–	–	–	–	·	·	·	·	·	·
CCOC(=O)c1c(N)sc2c1CCN(CCc1ccccc1)C2	–	–	-5.9	–	–	–	–	22%	34%	–	–
CCN1CCN(Cc2c3ccccc3cc3ccccc23)CC1	–	–	–	–	–	·	·	·	·	·	·
CCn1cc(C(=O)OCc2ccc(F)cc2)c(=O)c2ccc(C)nc21	–	–	-10	–	–	-340%	84%	-52%	65%	64%	–
Cc1c(C(=O)NCCCn2ccnc2)oc2ccccc12	–	–	–	–	–	·	·	·	·	·	·
Cn1cc([N+](=O)[O-])c(C(=O)N/N=C/c2cc3c(cc2Br)OCO3)n1	–	–	–	–	–	·	·	·	·	·	·
Cc1ccc(S(=O)(=O)NCC(c2ccc3c(c2)OCO3)N2CCOCC2)cc1 (stereo not drawn)	–	–	–	–	–	·	·	·	·	·	·
Clc1ccc(CNC2CCN(Cc3ccccc3)CC2)cc1	–	–	-6	–	–	–	–	–	55%	–	·
COc1ccc(NC(=O)NCc2ccccn2)c(OC)c1	–	–	–	–	–	·	·	·	·	·	·
O=C(CSc1nnc(C2CC2)n1CC1CCCO1)Nc1cccc(Cl)c1 (stereo not drawn)	–	–	–	–	–	·	·	·	·	·	·
CC1=NN(c2ccc(C(=O)OC(C)C)cc2)C(=O)/C1=C\C=C\c1ccco1	–	–	-6.3	–	–	–	–	–	45%	–	–
COC(=O)C(=O)/C=C(\O)c1c(C)cc(C)cc1C	–	–	–	–	–	·	·	·	·	·	·
Cc1ccc(S(=O)(=O)NNc2nc3ccccc3nc2C(F)(F)F)cc1	–	–	-7	–	–	·	·	·	·	–	–	TRPC4 spec 2=–;TRPC4 spec=–;HEK293 MPD ctr 2-1=–;HEK293 MPD ctr-1=–
COc1cc2nc(Nc3cccc(F)c3)nc(N)c2cc1OC	–	–	-6.5	–	–	–	–	–	47%	52%	–
O=C/C=C/c1c(-c2ccccc2)cc2oc3ccccc3cc1-2	–	–	-9.29	–	–	·	·	·	·	–	–	TRPC4 spec 2=–;TRPC4 spec=–;HEK293 MPD ctr 2-1=–;HEK293 MPD ctr-1=–
N=c1c(C(=O)NCC2CCCO2)cc2c(=O)n3ccccc3nc2n1Cc1ccc(F)cc1 (stereo not drawn)	–	–	-6	–	–	–	–	-9.5%	48%	48%	–
Cc1cn2c(N)c(C=C3C=C(Cl)C(=O)C(Cl)=C3)c(=O)nc2s1	–	–	–	83	–	+	198%	360%	–	–	430%
CC(C)Cn1c(CN(C)Cc2ccccc2)nc2c1c(=O)n(C)c(=O)n2C	–	–	–	–	–	·	·	·	·	·	·
COC(=O)c1c(NC(C)=O)sc2c1CCN(Cc1ccccc1)C2	–	–	-5.5	–	–	-196%	–	-34%	37%	–	–
COc1ccccc1OCC(=O)NCCS(=O)(=O)N1CCN(c2ccccc2)CC1	–	–	-7.5	–	–	·	·	·	·	–	–	TRPC4 spec 2=–;TRPC4 spec=–;HEK293 MPD ctr 2-1=–;HEK293 MPD ctr-1=–
CC1C(=O)N2CCCc3cc(S(=O)(=O)NCc4ccccc4Cl)cc1c32 (stereo not drawn)	–	–	–	–	–	·	·	·	·	·	·
Cc1cc(Cl)ccc1Oc1ncnc2oc(-c3ccccc3)cc12	–	–	–	–	–	·	·	·	·	·	·
SMILES	TRPC4 potent	TRPC4 inh	TRPC6 inh	TRPC6 activator	TRPC4 act	HEK293 MPD ctr-2	HEK293 MPD ctr 2-2	TRPC4 ctr mod	TRPC4/MOR inh 2	TRPC6 block conf	TRPC6 act confirm	others
COc1ccc(-c2cc3nc(C)cc(N)n3n2)cc1	–	–	-5	–	–	-143%	–	-22%	–	–	–
Cc1ccc(C(=O)Nc2ccc(S(=O)(=O)Nc3ncccn3)cc2)cc1[N+](=O)[O-]	–	–	–	–	–	·	·	·	·	·	·
CCN1C(=O)C(CC(=O)Nc2ccc(F)cc2)N(CCCN2CCN(c3ccc(F)cc3)CC2)C1=S (stereo not drawn)	–	–	-6.5	–	–	–	–	–	47%	44%	–
N=c1c2c(n(Cc3ccc(F)cc3)c3c1CCC3)CCC2	–	–	-5.8	–	–	-192%	–	-32%	62%	–	–
COCCNC(=S)Nc1ccc2nc(N3CCOCC3)cc(C)c2c1	–	–	–	–	–	·	·	·	·	·	·
COc1ccc(OC)c(NC(=O)CC2C(=O)NCCN2C(=O)Nc2cccc(Cl)c2)c1 (stereo not drawn)	–	–	-5.9	–	–	–	–	-14%	29%	–	–
Cc1nc2ncnn2c(N2CCN(c3cccc(C(F)(F)F)c3)CC2)c1C	–	–	–	12.6	–	338.5%	–	65.0%	–	–	129.5%
